From ChEMBL document CHEMBL5257098, “Development and Characterization of Fluorescent Probes for the G Protein-Coupled Receptor 35” (ACS Med Chem Lett, 2023) come the findings set out here.

Active and inactive are the calls of the source. No cut-off for these calls is given here.

Experiment [1] has as its target T1, G-protein coupled receptor 35 (Homo sapiens, UniProt Q9HC97). As to the kind of experiment: Competitive binding affinity to Nluc-fused human GPR35 expressed in CHO-K1 cells assessed as inhibition constant using furimazine as substrate incubated for 30 mins followed by substrate addition by in presence of 10-(4-(2-(4-(4-((2,8-dicarboxy-6-hydroxy-10-methylpyrido[3,2-g]quinolin-4-yl)oxy)butyl)-1H-1,2,3-triazol-1-yl)ethoxy)phenyl)-5,5-difluoro-2,7,9-trimethyl-5H-imidazo[1,2-c]pyrrolo[2,1-f][ …. Format: cell-based.

The target in experiment [2] is T1, G-protein coupled receptor 35. As to the kind of experiment: Agonist activity at GPR-35 in human HT-29 cells by DMR assay. Format: cell-based. An outline of the steps: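 Label-free DMR was recorded in HT-29 cells endogenously expressing GPR35 across a range of probe concentrations. EC50 was taken from concentration–response curves. Values are mean ± SD of two independent measurements, each with four replicates.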

Experiment [3] has the same target. As to the kind of experiment: Agonist activity at GPR-35 in human HT-29 cells assessed as desensitization of zaprinast induced DMR response incubated for 1 hr followed by zaprinast stimulation. Format: cell-based.
The target is the same in experiment [4]. As to the kind of experiment: Agonist activity at human GPR-35 over expressed in CHO-K1 cells incubated for 1 hr followed by zaprinast stimulation by DMR assay. Format: cell-based. As to conditions: filed as agonist.
The target is the same in experiment [5]. Briefly: Binding affinity to Nluc-fused human GPR35 expressed in CHO-K1 cells using furimazine as substrate incubated for 30 mins in presence of zaprinast followed by substrate addition by […] equilibrium binding assay. Type of experiment: cell-based. Summed up: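 CHO-K1 cells were transfected with human GPR35 carrying an N-terminal nano-luciferase tag. Fluorescent probes were added at varying concentrations for saturation BRET binding. […] Kd was derived from the data. Values are mean ± SD of three independent measurements, each in triplicate.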

Experiment [6] has the same target. Briefly: Agonist activity at GPR-35 in human HT-29 cells assessed as DMR response in presence of ML-145.
For experiment [7] the target is unchanged. Briefly: Agonist activity at GPR-35 in human HT-29 cells incubated for 1 hr by DMR assay. Type of experiment: cell-based.
The target is the same in experiment [8]. Briefly: Reversible binding affinity to Nluc-fused human GPR35 expressed in CHO-K1 cells using furimazine as substrate incubated for 10 mins followed by addition of ML145 by kinetic assay. Format: cell-based. As to conditions: filed as agonist. Summed up: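 Kinetic BRET binding used CHO-K1 cells expressing NLUC-tagged human GPR35. The BRET emission ratio was followed after adding probe (5 nM). 10 min later, ML-145 (10 μM) was added to dissociate the probe.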

T1 sequence (Q9HC97 whole entry, the tested form may be a part): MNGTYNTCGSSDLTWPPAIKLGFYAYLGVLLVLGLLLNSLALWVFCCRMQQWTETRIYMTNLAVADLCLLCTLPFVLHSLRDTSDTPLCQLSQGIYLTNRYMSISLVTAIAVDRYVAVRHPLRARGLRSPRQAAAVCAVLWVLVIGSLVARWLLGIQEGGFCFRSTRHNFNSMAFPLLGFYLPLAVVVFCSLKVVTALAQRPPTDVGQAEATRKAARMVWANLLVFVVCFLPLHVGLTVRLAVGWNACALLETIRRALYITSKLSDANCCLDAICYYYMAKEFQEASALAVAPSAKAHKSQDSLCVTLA

Regarding `O=C(O)c1cc(=O)c2c(OCC(O)COc3cccc4oc(C(=O)O)cc(=O)c34)cccc2o1` [CROMOLYN], the inhibition constant (Ki) (as a rule, the dissociation constant of the complex between target and ligand, obtained from inhibition or displacement) in experiment [1] turned out to be 2970 nM.

For the compound `O=C(O)c1cc2cc(Br)c(O)c(Br)c2oc1=O`, the Ki in experiment [1] came out at 352 nM.

On to `CC1=CC(C)=[N+]2C1=C(c1ccc(OCCn3cc(CCCCCOc4cc(C(=O)O)nc5c(C)c6nc(C(=O)O)cc(O)c6cc45)nn3)cc1)c1nc(C)cn1[B-]2(F)F`, for which the midpoint of the response in experiment [2], the EC50, lay at 42.2 nM. In addition, the IC50 – broadly, the concentration at which inhibition is half-maximal – in experiment [3] is 5.6 nM; in experiment [6] it was 398 nM. For the same compound, the outcome in experiment [4] was Active. Further, in experiment [5], the Kd (usually the free concentration of one partner at which half of the binding sites on the other are occupied at equilibrium, for simple one-to-one binding) amounted to 8.3 nM.

Turning to `COC(=O)c1cnn(-c2ccc(F)cc2F)c1/C=N/NC(=S)NC(C)(C)C`, the Ki in experiment [1] came out at 236 nM.

As to `O=c1oc2c([N+](=O)[O-])c(O)c(Br)cc2cc1-c1nnn[nH]1`, the Ki in experiment [1] amounted to 51 nM. In addition, a half-maximal response in experiment [7] (EC50) required 6 nM.

As to `CC1=CC(C)=[N+]2C1=C(c1ccc(OCCn3cc(CCCOc4cc(C(=O)O)nc5c(C)c6nc(C(=O)O)cc(O)c6cc45)nn3)cc1)c1nc(C)cn1[B-]2(F)F`, the EC50 (in general, the midpoint of the concentration-response curve) in experiment [2] was determined as 80.8 nM. Further, the 50% inhibitory concentration (IC50) amounted to 9.6 nM in experiment [3] and 1030 nM in experiment [6]. In addition, the result in experiment [4] was Active. In addition, the Kd in experiment [5] amounted to 7.4 nM.

In the case of `Cc1c2[nH]c(C(=O)O)cc(=O)c2cc2c(=O)cc(C(=O)O)[nH]c12`, the Ki in experiment [1] came to 6 nM.

As for `O=C(O)c1cc(C(=O)O)c2c(n1)C(=O)C(=O)c1cc(C(=O)O)[nH]c1-2` [PYRROLOQUINOLINE QUINONE], in experiment [1], the inhibition constant Ki came to 332 nM.

On to `COc1ccc(C(=O)Nc2cc(Br)ccc2-c2nnn[nH]2)cc1`, for which, in experiment [1], the inhibitory constant (Ki) amounted to 10 nM.

`CC1=CC(C)=[N+]2C1=C(c1ccc(OCCn3cc(CCCCOc4cc(C(=O)O)nc5c(C)c6nc(C(=O)O)cc(O)c6cc45)nn3)cc1)c1nc(C)cn1[B-]2(F)F` displayed a concentration giving a half-maximal response (EC50) in experiment [2] of 49.5 nM. The concentration for half-maximal inhibition (IC50) in experiment [3] is 9.4 nM; in experiment [6] it was 542 nM. Besides, the result in experiment [4] and in experiment [8] was Active. In addition, in experiment [5], the dissociation constant (Kd) stood at 3.9 nM.

For the compound `CC1=CC(C)=[N+]2C1=C(c1ccc(OCCn3cc(CCOCCOc4cc(C(=O)O)nc5c(C)c6nc(C(=O)O)cc(O)c6cc45)nn3)cc1)c1nc(C)cn1[B-]2(F)F`, it took 58.8 nM to reach a half-maximal effect in experiment [2] (EC50). Besides, the results for the concentration for half-maximal inhibition (IC50) in experiment [3] and in experiment [6] were 7.8 nM and 769 nM, respectively. The outcome in experiment [4] was Active. Besides, the dissociation constant Kd in experiment [5] amounted to 17.9 nM.
